# Assay results reported in ChEMBL document CHEMBL1152768, “4-Benzyloxy-gamma-sultone derivatives: discovery of a novel family of non-nucleoside inhibitors of human cytomegalovirus and varicella zoster virus” (J Med Chem, 2009).
# How the values were obtained:
# Human betaherpesvirus 5 [1] = assay: Antiviral activity against ganciclovir-resistant HCMV AD169 clone 4 infected in HEL cells assessed as inhibition of virus-induced cytopathicity; type: functional, organism-based; settings: Human betaherpesvirus 5, AD169, HEL
# Human betaherpesvirus 5 [2] = assay: Antiviral activity against HPMPA-resistant HCMV AD169 clone 2 mutant infected in HEL cells assessed as inhibition of virus-induced cytopathicity; type: functional, organism-based; settings: Human betaherpesvirus 5, AD169, HEL
# Human betaherpesvirus 5 [3] = assay: Antiviral activity against acyclovir-resistant HCMV AD169 clone 1 infected in HEL cells assessed as inhibition of virus-induced cytopathicity; type: functional, organism-based; settings: Human betaherpesvirus 5, AD169, HEL
# Human betaherpesvirus 5 [4] = assay: Antiviral activity against cidofovir HCMV AD169 clone 5 infected in human HEL cells assessed as inhibition of virus-induced cytopathicity; type: functional, organism-based; settings: Human betaherpesvirus 5, AD169, HEL
# Human betaherpesvirus 5 [5] = assay: Antiviral activity against foscarnet-resistant HCMV AD169 clone C infected in HEL cells assessed as inhibition of virus-induced cytopathicity; type: functional, organism-based; settings: Human betaherpesvirus 5, AD169, HEL
# Human betaherpesvirus 5 [6] = assay: Antiviral activity against PMEDAP-resistant HCMV AD169 clone 4 infected in HEL cells assessed as inhibition of virus-induced cytopathicity; type: functional, organism-based; settings: Human betaherpesvirus 5, AD169, HEL
# Human betaherpesvirus 5 [7] = assay: Antiviral activity against wild type HCMV AD169 infected in HEL cells assessed as inhibition of virus-induced cytopathicity; type: functional, organism-based; settings: Human betaherpesvirus 5, AD169, HEL
# Procedure, shortened: (§1)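 HEL fibroblast cultures infected at 100 PFU input. After 2 h, residual virus was removed and compound-containing medium was added at varying concentrations, in duplicate. Cells were incubated 7 days at 37 °C, ethanol-fixed and Giemsa-stained, and cytopathicity was scored microscopically.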
# Human betaherpesvirus 5 [8] = assay: Antiviral activity against wild type HCMV Davis infected in HEL cells assessed as inhibition of virus-induced cytopathicity; type: functional, organism-based; settings: Human betaherpesvirus 5, Davis; procedure, shortened: as §1
# Human alphaherpesvirus 3 [9] = assay: Antiviral activity against thymidine kinase deficient Varicella zoster virus 07/1 infected in human HEL cells assessed reduction in viral plaque formation; type: functional, organism-based; settings: Human alphaherpesvirus 3, HEL
# Procedure, shortened: (§2)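 Confluent HEL cell monolayers were inoculated with VZV at 20 PFU per well. Residual virus was removed after 2 h, and compound was added at varying concentrations, in duplicate.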
# Human betaherpesvirus 5 [10] = assay: Antiviral activity against HCMV AD169 infected in human HEL cells assessed inhibition of virus-induced cytopathicity after 7 days postinfection; type: functional, organism-based; settings: Human betaherpesvirus 5, AD169, HEL, 168 h
# Procedure, shortened: (§3)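 HEL fibroblasts were infected at 100 PFU. After 2 h, residual virus was removed and medium with test compound was added at several concentrations, in duplicate. Cells were incubated 7 days at 37 °C, fixed with ethanol and stained with Giemsa.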
# [11] = Cytotoxicity against human HEL cells assessed as reduction of growth after 3 days; type: cell-based
# Procedure, shortened: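 HEL cells were seeded at 5 × 10³ cells/well and grown 24 h before compound was added at different concentrations. After 3 days at 37 °C, cells were counted with a Coulter counter. CC50, the concentration halving growth relative to untreated controls, was read from plots of cell number (% of control) against concentration.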
# Human alphaherpesvirus 3 [12] = assay: Antiviral activity against thymidine kinase expressing Varicella zoster virus Oka infected in human HEL cells assessed reduction in viral plaque formation; type: functional, organism-based; settings: Human alphaherpesvirus 3, Oka; procedure, shortened: as §2
# Human betaherpesvirus 5 [13] = assay: Antiviral activity against HCMV Davis infected in human HEL cells assessed inhibition of virus-induced cytopathicity after 7 days postinfection; type: functional, organism-based; settings: Human betaherpesvirus 5, Davis, 168 h; procedure, shortened: as §3
# [14] = Cytotoxicity against human HEL cells assessed as morphological alteration after 3 days; type: cell-based
# Procedure, shortened: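 HEL cultures were examined under the microscope. MCC was recorded as the compound concentration causing a microscopically detectable alteration of normal cell morphology.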
SMILES,EC50 (Human alphaherpesvirus 3 [9]),EC50 (Human betaherpesvirus 5 [10]),EC50 (Human alphaherpesvirus 3 [12]),EC50 (Human betaherpesvirus 5 [13]),EC50 (Human betaherpesvirus 5 [1]),EC50 (Human betaherpesvirus 5 [2]),EC50 (Human betaherpesvirus 5 [3]),EC50 (Human betaherpesvirus 5 [4]),EC50 (Human betaherpesvirus 5 [5]),EC50 (Human betaherpesvirus 5 [6]),EC50 (Human betaherpesvirus 5 [7]),EC50 (Human betaherpesvirus 5 [8]),CC50 at 72 h [11],MCC at 72 h [14]
Nc1ncnc2c1ncn2C[C@@H](CO)OCP(=O)(O)O,–,–,–,–,2.1 µM,1.9 µM,0.08 µM,2.1 µM,0.036 µM,0.12 µM,0.17 µM,0.2 µM,–,–
CCC1(Cc2ccccc2)OS(=O)(=O)CC1=O (stereo not drawn),10.5 µM,> 400 µM,10 µM,400 µM,–,–,–,–,–,–,–,–,200 µM,> 100 µM
CCC1(Cc2ccccc2)OS(=O)(=O)C=C1OCC=C(C)C (racemic),52 µM,> 80 µM,59 µM,> 80 µM,–,–,–,–,–,–,–,–,112 µM,400 µM
CCC1(Cc2ccccc2)OS(=O)(=O)C=C1OCC1CCCCC1 (racemic),7 µM,> 200 µM,20 µM,> 200 µM,–,–,–,–,–,–,–,–,> 200 µM,≥ 200 µM
CC1(C(c2ccccc2)c2ccccc2)OS(=O)(=O)C=C1OCc1ccccc1 (racemic),> 80 µM,> 80 µM,> 80 µM,> 400 µM,–,–,–,–,–,–,–,–,200 µM,≥ 400 µM
CCC1(Cc2ccccc2)OS(=O)(=O)C=C1OS(=O)(=O)c1ccc(C)cc1 (racemic),> 80 µM,> 80 µM,> 80 µM,> 80 µM,–,–,–,–,–,–,–,–,109 µM,400 µM
O=S1(=O)C=C(OCc2ccccc2)C2(CCc3ccccc3C2)O1 (racemic),> 16 µM,> 400 µM,80 µM,> 80 µM,–,–,–,–,–,–,–,–,131 µM,≥ 80 µM
CCC1(Cc2ccccc2)OS(=O)(=O)C=C1OCC(=O)OC (racemic),> 400 µM,> 400 µM,> 400 µM,> 400 µM,–,–,–,–,–,–,–,–,> 200 µM,> 400 µM
CCC1(Cc2ccccc2)OS(=O)(=O)C=C1OC(c1ccccc1)c1ccccc1 (racemic),> 80 µM,> 400 µM,> 80 µM,> 400 µM,–,–,–,–,–,–,–,–,> 200 µM,≥ 80 µM
Nc1nc2c(ncn2COCCO)c(=O)[nH]1 [ACYCLOVIR],72 µM,–,1.1 µM,–,–,–,–,–,–,–,15 µM,–,733 µM,> 200 µM
O=c1[nH]c(=O)n([C@H]2C[C@H](O)[C@@H](CO)O2)cc1/C=C/Br [BRIVUDINE],140 µM,–,0.015 µM,–,–,–,–,–,–,–,–,–,600 µM,> 150 µM
Nc1ccn(C[C@@H](CO)OCP(=O)(O)O)c(=O)n1 [CIDOFOVIR],–,0.3 µM,–,0.5 µM,0.74 µM,0.55 µM,0.095 µM,1 µM,0.045 µM,0.092 µM,0.076 µM,0.069 µM,74 µM,> 150 µM
O=C(O)P(=O)(O)O [FOSCARNET],–,–,–,–,20 µM,13 µM,35 µM,11 µM,95 µM,63 µM,13 µM,11 µM,–,–
Nc1nc2c(ncn2COC(CO)CO)c(=O)[nH]1 [GANCICLOVIR],–,–,–,3.6 µM,4.3 µM,1.2 µM,0.69 µM,4 µM,–,3.5 µM,0.7 µM,0.66 µM,134 µM,> 400 µM
Nc1nc(N)c2ncn(CCOCP(=O)(O)O)c2n1 [PMEDAP],–,–,–,–,1.9 µM,0.82 µM,> 50 µM,3.5 µM,25 µM,37 µM,8.4 µM,7.7 µM,–,–

# Further lines, with some results ahead:
EC50 (Human alphaherpesvirus 3 [9]),EC50 (Human betaherpesvirus 5 [10]),EC50 (Human alphaherpesvirus 3 [12]),EC50 (Human betaherpesvirus 5 [13]),SMILES,EC50 (Human betaherpesvirus 5 [1]),EC50 (Human betaherpesvirus 5 [2]),EC50 (Human betaherpesvirus 5 [3]),EC50 (Human betaherpesvirus 5 [4]),EC50 (Human betaherpesvirus 5 [5]),EC50 (Human betaherpesvirus 5 [6]),EC50 (Human betaherpesvirus 5 [7]),EC50 (Human betaherpesvirus 5 [8]),CC50 at 72 h [11],MCC at 72 h [14]
32 µM,> 80 µM,37 µM,> 80 µM,CCC1(Cc2ccccc2)OS(=O)(=O)C=C1NCc1ccccc1 (stereo not drawn),–,–,–,–,–,–,–,–,92 µM,≥ 80 µM
155 µM,> 400 µM,175 µM,234 µM,CCC1(CC)OS(=O)(=O)C=C1OCc1ccccc1,–,–,–,–,–,–,–,–,200 µM,> 400 µM
285 µM,> 400 µM,168 µM,> 400 µM,CCC1(Cc2ccccc2)OS(=O)(=O)C=C1OC (racemic),–,–,–,–,–,–,–,–,> 200 µM,> 400 µM
199 µM,> 80 µM,199 µM,235 µM,CCC1(Cc2ccccc2)OS(=O)(=O)C=C1OCC#N (racemic),–,–,–,–,–,–,–,–,> 200 µM,> 400 µM
> 80 µM,> 400 µM,> 80 µM,> 400 µM,CC(C)CC1(Cc2ccccc2)OS(=O)(=O)C=C1OCc1ccccc1 (racemic),–,–,–,–,–,–,–,–,102 µM,≥ 80 µM
5.9 µM,7.2 µM,6.4 µM,5.9 µM,CCC1(Cc2ccccc2)OS(=O)(=O)C=C1OCc1ccc(C)cc1 (racemic),–,–,–,–,–,–,–,–,41.5 µM,≥ 16 µM
7.3 µM,20 µM,6.4 µM,≥ 5 µM,CCC1(Cc2ccccc2)OS(=O)(=O)C=C1OCc1ccc(C(C)(C)C)cc1 (racemic),–,–,–,–,–,–,–,–,200 µM,≥ 400 µM
> 400 µM,> 400 µM,> 80 µM,> 400 µM,CCCC1(Cc2ccccc2)OS(=O)(=O)C=C1OCc1ccccc1 (racemic),–,–,–,–,–,–,–,–,200 µM,≥ 400 µM
> 16 µM,> 400 µM,> 80 µM,> 400 µM,CC(C)C1(Cc2ccccc2)OS(=O)(=O)C=C1OCc1ccccc1 (racemic),–,–,–,–,–,–,–,–,200 µM,≥ 80 µM
6.7 µM,> 16 µM,7.3 µM,8 µM,CCC1(Cc2ccccc2)OS(=O)(=O)C=C1OCc1cccc(Cl)c1 (racemic),–,–,–,–,–,–,–,–,50 µM,≥ 20 µM
54 µM,> 400 µM,80 µM,> 80 µM,CCC1(Cc2ccccc2)OS(=O)(=O)C=C1OCc1ccc([N+](=O)[O-])cc1 (racemic),–,–,–,–,–,–,–,–,< 200 µM,≥ 80 µM
6.7 µM,12 µM,7.7 µM,8 µM,CCC1(Cc2ccccc2)OS(=O)(=O)C=C1OCc1ccc(C(F)(F)F)cc1 (racemic),–,–,–,–,–,–,–,–,99 µM,≥ 16 µM
> 20 µM,> 3.2 µM,6.2 µM,7.8 µM,CCC1(Cc2ccccc2)OS(=O)(=O)C=C1OCCCCc1ccccc1 (racemic),–,–,–,–,–,–,–,–,99 µM,≥ 20 µM
8.4 µM,< 3.2 µM,8.7 µM,6.4 µM,CCC1(Cc2ccccc2)OS(=O)(=O)C=C1OCCCCCCc1ccccc1 (racemic),–,–,–,–,–,–,–,–,< 200 µM,≥ 20 µM
> 400 µM,> 200 µM,306 µM,> 200 µM,CC1(Cc2ccccc2)OS(=O)(=O)C=C1OCc1ccccc1 (racemic),–,–,–,–,–,–,–,–,68 µM,> 400 µM
> 16 µM,> 400 µM,> 16 µM,> 400 µM,C=CCOC1=CS(=O)(=O)OC1(CC)Cc1ccccc1 (racemic),–,–,–,–,–,–,–,–,> 200 µM,80 µM
> 3.2 µM,6.5 µM,> 3.2 µM,7.2 µM,CCC1(Cc2ccccc2)OS(=O)(=O)C=C1OCc1ccc(Cl)c(Cl)c1 (racemic),–,–,–,–,–,–,–,–,36.7 µM,≥ 20 µM
6.5 µM,9 µM,> 3.2 µM,8.7 µM,CCC1(Cc2ccccc2)OS(=O)(=O)C=C1OCCCc1ccccc1 (racemic),–,–,–,–,–,–,–,–,133 µM,≥ 20 µM
> 400 µM,> 400 µM,> 400 µM,179 µM,CCC1(Cc2ccccc2)OS(=O)(=O)C=C1OC(=O)c1ccccc1 (racemic),–,–,–,–,–,–,–,–,> 200 µM,> 400 µM
6.3 µM,10 µM,8.3 µM,6 µM,CCC1(Cc2ccccc2)OS(=O)(=O)C=C1OCc1ccc(Br)cc1 (racemic),–,–,–,–,–,–,–,–,171 µM,80 µM
